# Measurements pooled from the literature.
# Target: Rho-associated protein kinase 1 (ROCK1, Homo sapiens, UniProt Q13464)
Compound,test,conditions,remaining binding
Cc1cnc(Nc2ccc(C(=O)N3CCC(N4CCCC4)CC3)cc2)nc1-c1cc2ccccc2s1,"binding, competition with immobilised ligand",1 µM,7.7%
F[C@@H]1CCN(c2nccc(-c3cnn4ncccc34)n2)C1,binding,1 µM,100%
CC(C)CC(=O)N1CCc2nc(-c3ccc(Br)cc3)nc(N(C)Cc3ccccc3)c2C1,"cell-free assay, competition with immobilised ligand",0.1 µM,78%
CN(CCCC(F)(F)F)c1nccc(-c2cnn3ncccc23)n1,binding,1 µM,100%
CC(=O)c1c(NS(C)(=O)=O)c2cc(-c3ccc(Cl)cc3)c(-c3ccc(Cl)cc3Cl)nc2n(C)c1=O,"cell-free assay, competition with immobilised ligand",1 µM,85%
O=C(NCC1CCOCC1)c1n[nH]cc1NC(=O)c1c(F)cccc1F,"binding, competition with immobilised ligand",1 µM,83%
CC1CCCN1c1nccc(-c2cnn3ncccc23)n1 (stereo not shown),binding,1 µM,100%
COc1cnc(Nc2cccc(S(N)(=O)=O)c2)nc1N1CCN(c2ccccc2)C(=O)C1,"binding, competition with immobilised ligand",1 µM,43%
C[C@H](c1ccnc(Nc2nc3ccc(-c4cc(N(C)C)ncn4)cc3[nH]2)c1)N1CCN(C(=O)CC(F)(F)F)CC1,"cell-free assay, competition with immobilised ligand",0.1 µM,100%
N[C@@H]1CCN(c2nccc(-c3cnn4ncccc34)n2)C1,binding,1 µM,94%
O=C(c1ccc(Nc2nccc(-c3cc4ccccc4s3)n2)cc1)N1CCC(N2CCCC2)CC1,"binding, competition with immobilised ligand",1 µM,7.4%
O=C(O)c1cc(-c2ccc(C3CCNCC3)cc2)c2ccc(-c3ccc(C(F)(F)F)cc3)cc2c1,"cell-free assay, competition with immobilised ligand",1 µM,100%
CNC(=O)[C@@H]1CC[C@@H](n2c(-c3ccc4cnccc4c3)nc3ccc(C(=O)NCc4cccc(C(N)=O)c4)cc32)C1,"binding, competition with immobilised ligand",1 µM,100%
FC(F)(F)Oc1cccc(-c2cnc3ccc(-c4ccncc4)nn23)c1,"binding, competition with immobilised ligand",5 µM,42%
C[C@@H]1CCN(c2nccc(-c3cnn4ncccc34)n2)C1,binding,1 µM,86%
O=C(NCCCN1CCOCC1)c1ccc(Nc2nccc(-c3cc4ccccc4s3)n2)cc1,"binding, competition with immobilised ligand",1 µM,54%
CCN1CCN(Cc2ccc(C(=O)Nc3ccc(C)c(Oc4ccc5c(c4)CC(=O)N5)c3)cc2C(F)(F)F)CC1,"binding, competition with immobilised ligand",1 µM,69%
CN(C)c1nccc(-c2cnn3ncccc23)n1,binding,1 µM,100%
CS(=O)(=O)c1cc(C2(NC(=O)c3cncc4c3cnn4-c3ccc(F)cc3)CC2)ccn1,"cell-free assay, competition with immobilised ligand",1 µM,79%
CN(C)c1nccc(-c2cnc3ncccn23)n1,binding,1 µM,74%
CCC(=N\O)/C(C)=C/c1ccc(F)cc1,"cell-free assay, competition with immobilised ligand",1 µM,100%
Nc1ncc2c(n1)-c1c([nH]c3ccc(C#CC4CC4)cc13)CCCC2,"binding, competition with immobilised ligand",1 µM,100%
